Test results published in ChEMBL document CHEMBL2331505, “Synthesis of quinoline derivatives: discovery of a potent and selective phosphodiesterase 5 inhibitor for the treatment of Alzheimer's disease” (Eur J Med Chem, 2013).

Columns and labels:
Homo sapiens [1] = species on record: Homo sapiens; assay: Selectivity ratio of IC50 for PDE7 (unknown origin) to IC50 for PDE5 (unknown origin)
Homo sapiens [2] = species on record: Homo sapiens; assay: Selectivity ratio of IC50 for PDE9 (unknown origin) to IC50 for PDE5 (unknown origin)
Homo sapiens [3] = species on record: Homo sapiens; assay: Selectivity ratio of IC50 for PDE2 (unknown origin) to IC50 for PDE5 (unknown origin)
[4] = molecular target: Dual 3',5'-cyclic-AMP and -GMP phosphodiesterase 11A (Homo sapiens, UniProt Q9HCR9); assay: Inhibition of PDE11 (unknown origin) using FAM-cGMP and FAM-cAMP as substrate after 60 mins by fluorescence assay
Sequence of Dual 3',5'-cyclic-AMP and -GMP phosphodiesterase 11A (Q9HCR9 whole entry): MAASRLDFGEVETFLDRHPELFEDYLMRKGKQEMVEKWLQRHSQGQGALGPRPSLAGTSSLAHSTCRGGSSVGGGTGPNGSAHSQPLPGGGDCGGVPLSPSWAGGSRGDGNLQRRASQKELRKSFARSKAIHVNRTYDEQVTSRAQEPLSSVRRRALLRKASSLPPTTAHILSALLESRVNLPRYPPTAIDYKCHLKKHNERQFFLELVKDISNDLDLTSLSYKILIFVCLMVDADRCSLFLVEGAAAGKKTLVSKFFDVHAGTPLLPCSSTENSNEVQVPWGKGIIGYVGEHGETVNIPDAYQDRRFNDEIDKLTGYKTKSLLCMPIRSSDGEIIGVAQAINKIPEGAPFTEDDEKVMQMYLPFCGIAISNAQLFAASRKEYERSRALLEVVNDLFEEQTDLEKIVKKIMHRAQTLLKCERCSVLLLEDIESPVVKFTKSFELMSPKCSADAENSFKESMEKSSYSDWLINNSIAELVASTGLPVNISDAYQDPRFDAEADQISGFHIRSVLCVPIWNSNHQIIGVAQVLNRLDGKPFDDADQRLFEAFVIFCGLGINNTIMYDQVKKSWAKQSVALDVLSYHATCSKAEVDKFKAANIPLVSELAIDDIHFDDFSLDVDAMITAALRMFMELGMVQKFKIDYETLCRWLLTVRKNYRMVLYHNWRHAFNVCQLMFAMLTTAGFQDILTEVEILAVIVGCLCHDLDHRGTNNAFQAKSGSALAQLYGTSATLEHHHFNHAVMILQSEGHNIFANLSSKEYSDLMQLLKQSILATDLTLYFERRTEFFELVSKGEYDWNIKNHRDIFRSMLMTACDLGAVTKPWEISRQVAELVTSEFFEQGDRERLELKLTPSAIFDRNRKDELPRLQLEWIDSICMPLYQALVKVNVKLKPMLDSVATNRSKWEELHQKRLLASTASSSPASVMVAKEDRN

Homo sapiens [5] = species on record: Homo sapiens; assay: Selectivity ratio of IC50 for PDE3 (unknown origin) to IC50 for PDE5 (unknown origin)
Homo sapiens [6] = species on record: Homo sapiens; assay: Selectivity ratio of IC50 for PDE10 (unknown origin) to IC50 for PDE5 (unknown origin)
Phosphodiesterase 3 = Phosphodiesterase 3 (Homo sapiens, UniProt Q14432+Q13370); assay: Inhibition of PDE3 (unknown origin) using FAM-cGMP and FAM-cAMP as substrate after 60 mins by fluorescence assay; format: protein assay
[7] = molecular target: High affinity cGMP-specific 3',5'-cyclic phosphodiesterase 9A (Homo sapiens, UniProt O76083); assay: Inhibition of PDE9 (unknown origin) using FAM-cGMP as substrate after 60 mins by fluorescence assay
Sequence of High affinity cGMP-specific 3',5'-cyclic phosphodiesterase 9A (O76083 whole entry): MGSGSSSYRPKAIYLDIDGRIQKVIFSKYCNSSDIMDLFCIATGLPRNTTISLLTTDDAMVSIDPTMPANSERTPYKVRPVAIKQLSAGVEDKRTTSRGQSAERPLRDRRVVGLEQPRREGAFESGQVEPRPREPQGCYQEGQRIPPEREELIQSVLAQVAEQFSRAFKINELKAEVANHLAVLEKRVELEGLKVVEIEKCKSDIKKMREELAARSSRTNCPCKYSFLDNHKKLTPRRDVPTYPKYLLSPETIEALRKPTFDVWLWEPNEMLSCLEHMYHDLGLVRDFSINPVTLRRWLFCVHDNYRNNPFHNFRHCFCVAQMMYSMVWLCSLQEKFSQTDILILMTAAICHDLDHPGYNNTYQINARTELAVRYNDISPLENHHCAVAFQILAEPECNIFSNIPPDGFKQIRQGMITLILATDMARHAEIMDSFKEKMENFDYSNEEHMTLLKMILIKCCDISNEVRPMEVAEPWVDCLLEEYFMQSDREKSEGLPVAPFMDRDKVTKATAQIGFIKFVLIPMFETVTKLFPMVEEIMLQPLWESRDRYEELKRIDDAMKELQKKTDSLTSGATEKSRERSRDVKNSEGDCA

Phosphodiesterase 8 = Phosphodiesterase 8 (Homo sapiens, UniProt O95263+O60658); assay: Inhibition of PDE8 (unknown origin) using FAM-cAMP as substrate after 60 mins by fluorescence assay; format: protein assay
Phosphodiesterase 1 = Phosphodiesterase 1 (Homo sapiens, UniProt P54750+Q01064+Q14123); assay: Inhibition of PDE1 (unknown origin) using FAM-cGMP and FAM-cAMP as substrate after 60 mins by fluorescence assay; format: protein assay
Homo sapiens [8] = species on record: Homo sapiens; assay: Selectivity ratio of IC50 for PDE8 (unknown origin) to IC50 for PDE5 (unknown origin)
Homo sapiens [9] = species on record: Homo sapiens; assay: Selectivity ratio of IC50 for PDE1 (unknown origin) to IC50 for PDE5 (unknown origin)
[10] = molecular target: cAMP and cAMP-inhibited cGMP 3',5'-cyclic phosphodiesterase 10A (Homo sapiens, UniProt Q9Y233); assay: Inhibition of PDE10 (unknown origin) using FAM-cGMP and FAM-cAMP as substrate after 60 mins by fluorescence assay
Sequence of cAMP and cAMP-inhibited cGMP 3',5'-cyclic phosphodiesterase 10A (Q9Y233 whole entry): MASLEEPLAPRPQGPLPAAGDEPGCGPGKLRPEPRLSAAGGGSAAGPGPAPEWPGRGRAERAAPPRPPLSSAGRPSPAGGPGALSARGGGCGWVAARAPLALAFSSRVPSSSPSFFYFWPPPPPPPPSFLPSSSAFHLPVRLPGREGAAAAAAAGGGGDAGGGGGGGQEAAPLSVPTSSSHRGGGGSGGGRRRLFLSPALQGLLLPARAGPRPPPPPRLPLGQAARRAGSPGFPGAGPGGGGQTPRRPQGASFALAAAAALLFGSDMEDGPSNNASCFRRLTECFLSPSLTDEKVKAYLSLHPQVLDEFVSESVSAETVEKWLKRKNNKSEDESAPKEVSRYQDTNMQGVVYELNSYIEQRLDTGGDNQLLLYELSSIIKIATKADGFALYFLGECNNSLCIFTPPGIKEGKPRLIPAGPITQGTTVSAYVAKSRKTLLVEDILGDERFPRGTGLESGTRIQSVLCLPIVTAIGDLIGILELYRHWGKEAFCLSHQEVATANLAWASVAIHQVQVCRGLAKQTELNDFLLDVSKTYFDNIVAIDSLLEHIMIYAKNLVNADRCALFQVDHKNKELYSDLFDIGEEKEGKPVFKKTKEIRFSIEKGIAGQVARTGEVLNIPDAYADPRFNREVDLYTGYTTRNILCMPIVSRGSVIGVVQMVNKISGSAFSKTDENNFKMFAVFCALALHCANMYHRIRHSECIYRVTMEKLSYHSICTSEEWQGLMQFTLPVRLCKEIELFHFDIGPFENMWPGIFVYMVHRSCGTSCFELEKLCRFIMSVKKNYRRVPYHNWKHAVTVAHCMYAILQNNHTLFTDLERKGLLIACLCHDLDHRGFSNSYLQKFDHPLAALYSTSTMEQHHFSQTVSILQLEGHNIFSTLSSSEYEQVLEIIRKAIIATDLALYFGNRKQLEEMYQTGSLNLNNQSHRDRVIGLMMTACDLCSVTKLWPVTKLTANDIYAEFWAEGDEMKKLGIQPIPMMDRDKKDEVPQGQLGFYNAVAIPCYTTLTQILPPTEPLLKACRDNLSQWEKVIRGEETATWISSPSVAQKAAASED

Homo sapiens [11] = species on record: Homo sapiens; assay: Selectivity ratio of IC50 for PDE4 (unknown origin) to IC50 for PDE5 (unknown origin)
Phosphodiesterase 6 = assay: Inhibition of PDE6 (unknown origin) using FAM-cGMP as substrate after 60 mins by fluorescence assay; format: protein assay, Homo sapiens
Homo sapiens [12] = species on record: Homo sapiens; assay: Selectivity ratio of IC50 for PDE11 (unknown origin) to IC50 for PDE5 (unknown origin)
Phosphodiesterase 7 = Phosphodiesterase 7 (Homo sapiens, UniProt Q13946+Q9NP56); assay: Inhibition of PDE7 (unknown origin) using FAM-cAMP as substrate after 60 mins by fluorescence assay; format: protein assay
Phosphodiesterase 4 = Phosphodiesterase 4 (Homo sapiens, UniProt P27815+Q08499+Q07343+Q08493); assay: Inhibition of PDE4 (unknown origin) using FAM-cAMP as substrate after 60 mins by fluorescence assay; format: protein assay
[13] = molecular target: cGMP-specific 3',5'-cyclic phosphodiesterase (Homo sapiens, UniProt O76074); assay: Inhibition of PDE5 (unknown origin) using FAM-cGMP as substrate after 60 mins by fluorescence assay
Homo sapiens [14] = species on record: Homo sapiens; assay: Selectivity ratio of IC50 for PDE6 (unknown origin) to IC50 for PDE5 (unknown origin)
[15] = molecular target: cGMP-dependent 3',5'-cyclic phosphodiesterase (Homo sapiens, UniProt O00408); assay: Inhibition of PDE2 (unknown origin) using FAM-cGMP and FAM-cAMP as substrate after 60 mins by fluorescence assay
Sequence of cGMP-dependent 3',5'-cyclic phosphodiesterase (O00408 whole entry): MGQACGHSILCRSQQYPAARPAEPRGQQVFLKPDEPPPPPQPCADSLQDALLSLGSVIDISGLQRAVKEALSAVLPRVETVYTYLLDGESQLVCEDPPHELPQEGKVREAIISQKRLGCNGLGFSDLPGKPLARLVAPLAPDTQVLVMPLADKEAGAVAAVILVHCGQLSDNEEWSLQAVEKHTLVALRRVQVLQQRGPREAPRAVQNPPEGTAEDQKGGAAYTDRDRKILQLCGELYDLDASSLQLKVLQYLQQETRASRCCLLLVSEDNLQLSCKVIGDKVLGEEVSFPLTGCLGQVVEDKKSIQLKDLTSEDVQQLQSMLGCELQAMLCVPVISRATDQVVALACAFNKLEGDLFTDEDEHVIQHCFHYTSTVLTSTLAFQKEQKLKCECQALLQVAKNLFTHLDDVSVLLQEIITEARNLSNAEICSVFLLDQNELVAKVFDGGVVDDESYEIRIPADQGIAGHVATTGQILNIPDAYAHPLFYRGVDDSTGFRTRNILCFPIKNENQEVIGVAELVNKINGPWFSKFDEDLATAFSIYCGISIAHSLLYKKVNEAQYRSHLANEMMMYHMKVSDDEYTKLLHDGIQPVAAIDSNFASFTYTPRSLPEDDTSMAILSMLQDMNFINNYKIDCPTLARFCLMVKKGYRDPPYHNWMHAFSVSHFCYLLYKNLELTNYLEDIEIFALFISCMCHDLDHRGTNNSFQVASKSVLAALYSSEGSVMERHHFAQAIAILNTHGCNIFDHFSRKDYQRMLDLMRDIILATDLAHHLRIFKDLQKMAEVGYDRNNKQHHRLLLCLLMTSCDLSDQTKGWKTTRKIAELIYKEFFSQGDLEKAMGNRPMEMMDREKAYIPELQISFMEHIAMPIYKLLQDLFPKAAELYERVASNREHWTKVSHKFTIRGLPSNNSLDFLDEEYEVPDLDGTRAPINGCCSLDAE

Brain [16] = assay: Tmax in mouse brain at 50 mg/kg, po; format: ADME, organism-based; set-up: dose 50 mg/kg, route oral; settings: in vivo
In short: (§1)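 Male BALB/c mice dosed once orally at 50 mg/kg in 0.05% aqueous methylcellulose. Blood (retro-orbital, heparin) and brain were taken at 0, 0.25, 0.5, 1, 2 and 4 h, three mice per time point. Plasma and methanol brain homogenate were extracted with methanol plus internal standard and analysed by LC/MS/MS. Quantitation used analyte/internal standard peak-area ratios with weighted (1/x2) linear regression.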

Brain [17] = assay: AUC (0 to infinity) in mouse brain at 50 mg/kg, po; format: ADME, organism-based; set-up: dose 50 mg/kg, route oral, time infinity; settings: in vivo; in short: as §1
[18] = Cmax in mouse brain at 50 mg/kg, po; format: ADME, organism-based; set-up: dose 50 mg/kg, route oral; in short: as §1
Mus musculus [19] = assay: Reversal of post synaptic dysfunction in APP/PS1 transgenic mouse assessed as increase in theta burst-induced long term potentiation at 3 mg/kg/day, ip administered 3 weeks measured after 9 to 12 weeks […] (reference value: 112.29 9.12%); format: functional; settings: route intraperitoneal
[20] = Ratio of AUC (0 to t) in mouse brain to AUC (0 to t) in mouse plasma; format: ADME, cell-free
In short: (§2)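 Male BALB/c mice given 50 mg/kg p.o. in 0.05% methylcellulose aqueous solution. Blood (retro-orbital, heparin) and brain taken at 0, 0.25, 0.5, 1.0, 2.0 and 4.0 h, three mice per time point. Plasma and methanol brain homogenate extracted with internal standard and quantified by LC/MS/MS (peak area ratio, weighted linear regression). Ratio is brain over plasma parameter.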

Brain [21] = assay: AUC (0 to t) in mouse brain at 50 mg/kg, po; format: ADME, organism-based; set-up: dose 50 mg/kg, route oral; settings: in vivo; in short: as §1
Mus musculus [22] = assay: Inhibition of PDE5 in C57Bl6 mouse assessed as increase in electric shock-induced hippocampal cGMP level measured per mg of protein at 3 mg/kg, ip administered 30 mins prior to electric shock induction measured after 3 mins (reference value: 0.46 0.0385 pmol); format: functional, Hippocampus; settings: route intraperitoneal
In short: (§3)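 Male and female C57Bl6 mice, 2–3 months old, 20–25 g, received 3 mg/kg i.p. in 2% DMSO/2% Tween or vehicle alone. Foot shock was given 30 min later. Mice were killed 10 s, 1 min or 3 min after shock and the hippocampus was snap-frozen. cGMP was measured by enzyme immunoassay in duplicate and normalised to BCA protein; n=3 per group.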

[23] = Ratio of AUC (0 to infinity) in mouse brain to AUC (0 to infinity) in mouse plasma; format: ADME, cell-free; in short: as §2
Plasma [24] = assay: Mean residence time in mouse plasma at 50 mg/kg, po; format: ADME, organism-based; set-up: dose 50 mg/kg, route oral; settings: in vivo
Mus musculus [25] = assay: Reversal of contextual fear memory deficit in APP/PS1 transgenic mouse assessed as increase in freezing behavior at 3 mg/kg/day, ip administered 3 weeks measured after 9 to 12 weeks […] (reference value: 10%); format: functional; settings: route intraperitoneal
[26] = Ratio of Cmax in mouse brain to Cmax in mouse plasma; format: ADME, cell-free; in short: as §2
Plasma [27] = assay: AUC (0 to infinity) in mouse plasma at 50 mg/kg, po; format: ADME, organism-based; set-up: time infinity, dose 50 mg/kg, route oral; settings: in vivo; in short: as §1
Brain [28] = assay: Mean residence time in mouse brain at 50 mg/kg, po; format: ADME, organism-based; set-up: dose 50 mg/kg, route oral; settings: in vivo; in short: as §1
Mus musculus [29] = assay: Reversal of contextual fear memory deficit in APP/PS1 transgenic mouse assessed as increase in freezing behavior at 3 mg/kg, ip after 3 weeks (reference value: 10%); format: functional; settings: route intraperitoneal
Plasma [30] = assay: Tmax in mouse plasma at 50 mg/kg, po; format: ADME, organism-based; set-up: dose 50 mg/kg, route oral; settings: in vivo; in short: as §1
Mus musculus [31] = assay: Inhibition of PDE5 in C57Bl6 mouse assessed as increase in electric shock-induced hippocampal cGMP level measured per mg of protein at 3 mg/kg, ip administered 30 mins prior to electric shock induction measured after 10 secs (reference value: 0.318 0.0145 pmol); format: functional, Hippocampus; settings: route intraperitoneal; in short: as §3
Plasma [32] = assay: AUC (0 to t) in mouse plasma at 50 mg/kg, po; format: ADME, organism-based; set-up: dose 50 mg/kg, route oral; settings: in vivo; in short: as §1
Mus musculus [33] = assay: Reversal of contextual fear memory deficit in amyloid beta42-infused mouse assessed as increase in freezing behavior at 3 to 10 mg/kg, po administered immediately post electric shock measured after 24 hrs (reference value: 10%); format: functional; settings: dose mg/kg 3-10
In short: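 Aβ42 (200 nM, 1 μl over 1 min) or vehicle was infused bilaterally into the dorsal hippocampus through cannulas implanted 6–8 days earlier under Avertin. Infusion was 15 min before foot-shock training. Compound was given at 3 or 10 mg/kg p.o. immediately after training. Freezing was scored for 5 min in the same chamber 24 h later.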

Plasma [34] = assay: Cmax in mouse plasma at 50 mg/kg, po; format: ADME, organism-based; set-up: dose 50 mg/kg, route oral; settings: in vivo; in short: as §1
Hippocampus [35] = assay: Reversal of amyloid beta42-induced post synaptic dysfunction in mouse hippocampal assessed as increase in theta burst-induced long term potentiation at 50 nM incubated 10 mins prior to theta burst induction measured after 60 mins for 5 mins by electrophysiological assay (reference value: 144.65 9.99%); format: functional
Mus musculus [36] = assay: Inhibition of PDE5 in C57Bl6 mouse assessed as increase in electric shock-induced hippocampal cGMP level measured per mg of protein at 3 mg/kg, ip administered 30 mins prior to electric shock induction measured after 1 min (reference value: 0.41 0.028 pmol); format: functional, Hippocampus; settings: route intraperitoneal; in short: as §3
Hippocampus [37] = assay: Reversal of post synaptic dysfunction in APP/PS1 transgenic mouse hippocampal assessed as increase in theta burst-induced long term potentiation at 50 nM incubated 10 mins prior to theta burst induction measured after 2 hrs for 5 mins by electrophysiological assay (reference value: 145.84 7.78%); format: functional
In short: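 Transverse hippocampal slices (400 μm) from APP/PS1 mice were kept in an interface chamber at 29 °C and perfused with aerated ACSF, pH 7.4. Compound (50 nM) was bath-applied for 10 min before tetanus. CA1 fEPSP slopes were expressed as % of baseline, averaged over the last 5 min of a 2 h recording.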

## COc1ccc(CNc2c(CO)cnc3c(N(C)C)cc(C#N)cc23)cc1Cl
Homo sapiens [1]
  Ratio IC50: > 10000
Homo sapiens [2]
  Ratio IC50: > 10000
Homo sapiens [3]
  Ratio IC50: > 10000
[4]
  IC50: > 10 µM
Homo sapiens [5]
  Ratio IC50: > 10000
Homo sapiens [6]
  Ratio IC50: > 10000
Phosphodiesterase 3
  IC50: > 10 µM
[7]
  IC50: > 10 µM
Phosphodiesterase 8
  IC50: > 10 µM
Phosphodiesterase 1
  IC50: > 10 µM
Homo sapiens [8]
  Ratio IC50: > 10000
Homo sapiens [9]
  Ratio IC50: > 10000
[10]
  IC50: > 10 µM
Homo sapiens [11]
  Ratio IC50: > 10000
Phosphodiesterase 6
  IC50: 5.1 µM
Homo sapiens [12]
  Ratio IC50: > 10000
Phosphodiesterase 7
  IC50: > 10 µM
Phosphodiesterase 4
  IC50: > 10 µM
[13]
  IC50: 0.0004 µM
Homo sapiens [14]
  Ratio IC50: 12800
[15]
  IC50: > 10 µM

## COc1ccc(CNc2c(CO)cnc3c(C4CC4)cc(C#N)cc23)cc1Cl
Brain [16]
  Tmax: 0.5 h
Brain [17]
  AUC: 420 ng·h/g
[18]
  Cmax: 385 ng/g
Mus musculus [19]
  Activity: 180.9%
Homo sapiens [1]
  Ratio IC50: > 10000
[20]
  Ratio AUC: 0.41
Brain [21]
  AUCt: 418 ng·h/g
Mus musculus [22]
  Activity: 0.89 pmol
Homo sapiens [2]
  Ratio IC50: > 10000
Homo sapiens [3]
  Ratio IC50: > 10000
[4]
  IC50: > 10 µM
[23]
  Ratio AUC: 0.37
Homo sapiens [5]
  Ratio IC50: > 10000
Homo sapiens [6]
  Ratio IC50: > 10000
Phosphodiesterase 3
  IC50: > 10 µM
[7]
  IC50: > 10 µM
Plasma [24]
  MRT: 1.61 h
Mus musculus [25]
  Activity: 30%
Phosphodiesterase 8
  IC50: > 10 µM
[26]
  Ratio: 0.38
Phosphodiesterase 1
  IC50: > 10 µM
Homo sapiens [8]
  Ratio IC50: > 10000
Homo sapiens [9]
  Ratio IC50: > 10000
[10]
  IC50: > 10 µM
Homo sapiens [11]
  Ratio IC50: > 10000
Phosphodiesterase 6
  IC50: 0.339 µM
Plasma [27]
  AUC: 1133 ng·h/mL
Brain [28]
  MRT: 1.66 h
Mus musculus [29]
  Activity: 30%
Plasma [30]
  Tmax: 0.5 h
Mus musculus [31]
  Activity: 0.83 pmol
Homo sapiens [12]
  Ratio IC50: > 10000
Phosphodiesterase 7
  IC50: > 10 µM
Plasma [32]
  AUCt: 1014 ng·h/mL
Phosphodiesterase 4
  IC50: > 10 µM
Homo sapiens [14]
  Ratio IC50: 1260
[15]
  IC50: > 10 µM
Mus musculus [33]
  Activity: 30%
Plasma [34]
  Cmax: 1022 ng/mL
Hippocampus [35]
  Activity: 192.63%
Mus musculus [36]
  Activity: 0.69 pmol
Hippocampus [37]
  Activity: 180.85%

## COc1ccc(CNc2c(CO)cnc3c(N4CCOCC4)cc(C#N)cc23)cc1Cl
[13]
  IC50: 0.00063 µM

## COc1ccc(CNc2c(CO)cnc3c(NC4CC4)cc(C#N)cc23)cc1Cl
[13]
  IC50: 0.0041 µM
